In PMC9279630 (Acta Pharmaceutica Sinica. B, 2021):

Assay type: in vivo
Conditions: mouse
Procedure, shortened: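 Mice dosed i.p.; horizontal brain sections taken at time points over 24 h, treated by laser-assisted chemical transfer with CHCA as matrix, and imaged by MALDI MSI for the test compound and its metabolite. Relative intensities in brain regions and lateral ventricles cross-checked by LC‒MS/MS. Three biological and technical replicates; mean ± SD from three animals.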

Tmax (male, ICR, brain, ip, 20 mg/kg): ~15 min
Compound: Cc1nc2n(c(=O)c1CCN1CCC(c3noc4cc(F)ccc34)CC1)CCCC2 [RISP, risperidone]
brain regional distribution after 2 h (after 2 h, i.p. RISP 20 mg/kg): a small amount of parent drug was only observed in the lateral ventricles
brain regional distribution (after i.p. administration of RISP 20 mg/kg, around peak): mainly observed in the frontal cortex, striatum, and hippocampus regions
